Screening data deposited in PubChem BioAssay by several laboratories.
KCNQ1 block: blocks the human KCNQ1 potassium channel | P51787 | CHO-K1 KCNQ1, FluxOR thallium flux fluorescence; active compounds read high | B-score at 10 µM | hit rate 1.3% among 310,000;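 active = compounds whose thallium flux B-score, printed positive for inhibition, exceeds three library SD while starting fluorescence stays within three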;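 also: channel opened by potassium depolarization with thallium stimulus after 20 min compound exposure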
Target sequence (P51787 whole entry, looked up): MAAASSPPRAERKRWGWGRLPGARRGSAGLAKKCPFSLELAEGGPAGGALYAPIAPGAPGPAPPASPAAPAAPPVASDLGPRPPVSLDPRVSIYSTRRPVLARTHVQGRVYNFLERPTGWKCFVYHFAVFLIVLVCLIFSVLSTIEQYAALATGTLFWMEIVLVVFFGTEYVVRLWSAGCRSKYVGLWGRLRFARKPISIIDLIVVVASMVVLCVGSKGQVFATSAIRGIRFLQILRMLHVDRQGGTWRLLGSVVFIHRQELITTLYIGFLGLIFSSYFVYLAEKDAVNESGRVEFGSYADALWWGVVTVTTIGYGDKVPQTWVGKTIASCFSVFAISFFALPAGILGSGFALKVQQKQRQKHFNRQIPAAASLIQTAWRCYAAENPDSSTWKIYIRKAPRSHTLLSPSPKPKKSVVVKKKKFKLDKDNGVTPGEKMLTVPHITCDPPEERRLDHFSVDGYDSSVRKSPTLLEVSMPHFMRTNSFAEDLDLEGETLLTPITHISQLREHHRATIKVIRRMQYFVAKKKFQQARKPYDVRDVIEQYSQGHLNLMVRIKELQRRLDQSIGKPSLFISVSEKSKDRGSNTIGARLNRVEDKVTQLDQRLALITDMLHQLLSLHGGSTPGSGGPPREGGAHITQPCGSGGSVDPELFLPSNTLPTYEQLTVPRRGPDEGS
hERG rescue: shields human hERG channel from block by proarrhythmic agents; CHO-hERG, FluxOR thallium flux, dofetilide IC70 present; Q12809; hit rate 0.51% among 310,000; activation (rescue from dofetilide block), less the hit threshold, % at 10 µM; AID 1511;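 active = activation above the mean of controls blocked by dofetilide plus 5 SD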;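 also: thallium influx through hERG after potassium depolarization seen as dye fluorescence rise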
KCC2 mod: KCC2 (human) Cl- transport modulation; B-score of Tl+ flux slope (higher = more flux/activation; lower = inhibition) at 10 µM; KCC2 cells, thallium flux FluoZin-2 fluorescence; AID 1456; hit rate 2.2% among 190,000;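 active = thallium flux slope and its plate-corrected score both differing from the plate sample mean at a set confidence after two filtering rounds, in either direction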;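 also: slope of fluorescence scaled to starting intensity during 10 to 20 s after thallium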
KCNQ1 act: potentiators or activators of human KCNQ1 potassium channel; P51787; hit rate 0.35% among 310,000; B-score at 10 µM; CHO-K1 KCNQ1, thallium flux FluxOR fluorescence; active compounds read high;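 active = fluorescence ratio B-score, a plate-corrected score, at least three library SD, with initial intensity B-score within 5 SD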
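System: CHO-K1 cells stably expressing KCNQ1 / Medium: assay buffer for compound exposure, DMSO matched across wells / Reagent: thallium- and potassium-containing depolarizing buffer / Compound: one concentration, matched DMSO / Incubation: 20 min compound pretreatment at room temperature / Measured by: kinetic FluxOR fluorescence, 10 s baseline plus 110 s post-stimulus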
KCNK9 block: inhibitors of human KCNK9 two-pore domain potassium channel; HEK293 KCNK9, FluxOR thallium flux fluorescence; active compounds read low; AID 488922; Q9NPC2; B-score at 10 µM; hit rate 1.2% among 310,000;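 active = ratio B-score over 3 SD below the library mean, with starting fluorescence within 5 SD of its mean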;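 also: negative B-score means less thallium flux so channel inhibition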
KCNK3 inh: human KCNK3 channel inhibition, primary screen. O14649. CHO-KCNK3 thallium flux, FluxOR fluorescence; active compounds read low. B-score at 10 µM. hit rate 0.84% among 340,000;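 active = B-score under library mean minus 4 SD, starting fluorescence ratio at most library mean plus 5 SD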;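 also: more negative B-score means stronger inhibition of thallium flux through KCNK3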
KCC2 secondary: KCC2 (human) modulation, secondary assay | shares compounds with KCC2 mod | HEK293-KCC2, thallium flux, FluoZin2 fluorescence; active compounds read high | normalised thallium flux (F/F0 slope) at 10 µM | hit rate 15% among 3,700;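 active = thallium flux slope above the same plate's solvent-only control mean plus 3 SD; inconclusive = the two replicate wells disagree; inactive = no significant difference from solvent-only control wells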
KCC2 bumet counter: bumetanide-insensitive thallium flux in KCC2 cells with ouabain, counter-screen; shares compounds with KCC2 mod; HEK293-KCC2 + bumetanide/ouabain, thallium flux FluoZin2; active compounds read high; hit rate 49% among 3,700; normalized thallium flux at 10 µM;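 active = thallium entry rate above the same plate's blocked-transporter control wells by more than 3 SD; inconclusive = the two repeat wells disagree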;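 also: raw slope of fluorescence over initial fluorescence between 10 and 20 s after thallium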
KCC2 secondary2: KCC2 (human) modulation, second secondary assay | shares compounds with KCC2 mod | HEK293-KCC2, thallium flux FluoZin2 fluorescence; actives lie on both sides; F/F0 rise rate, 10–20 s post-thallium | normalized thallium flux at 10 µM | hit rate 23% among 3,700 | AID 1715;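 active = thallium flux slope more than 3 SD above or below the plate's solvent-only control mean, mostly below; inconclusive = the two repeat wells disagreed; inactive = no significant shift from solvent-only controls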
HEK293 Tl flux: acts in parental HEK cells, KCC2 counter-screen | shares compounds with KCC2 mod | HEK293 parental cells, thallium flux FluoZin2, ouabain; baseline-ratio fluorescence slope, 10–20 s after thallium | thallium flux rate (normalised fluorescence) at 10 µM | hit rate 46% among 3,700 | AID 1716;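 active = thallium flux rate significantly above the same plate's solvent-only control wells, beyond their mean plus 3 SD; inconclusive = the two replicate wells gave conflicting results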
KCC2 ouabain: modulates human KCC2 on retest with ouabain; shares compounds with KCC2 mod; HEK293-KCC2, thallium flux FluoZin2 fluorescence; bidirectional: low = inhibitor, high = activator; raw Tl+ flux slope (below DMSO = inhibition, above = activation) at 10 µM; hit rate 48% among 3,700;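 active = thallium flux slope beyond 3 SD from same-plate DMSO control mean in most replicates, usually higher, sometimes lower; inconclusive = repeat tests gave conflicting results; inactive = no significant difference from controls in most replicates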;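 also: slope of initial-normalized fluorescence between seconds 10 and 20 after thallium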
HEK counter2: acts in parental HEK cells, second KCC2 counter-screen; AID 1718; shares compounds with KCC2 mod; thallium flux slope at 10 µM; HEK293 parental, thallium flux FluoZin-2 fluorescence slope; hit rate 33% among 3,700;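 active = thallium flux slope above the same plate's solvent-control mean plus 3 SD in both duplicate wells; inconclusive = duplicate wells that disagreed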;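 also: run without ouabain in cells lacking the KCC2 cotransporter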
Of the large screens only hits and unclear results are named; the others gave an inactive call (follow-up assays come after a bar, where shown). Sampled rows, rich in hits. Any-hit rate of the full collection: about 4.1%.

O=C(COC(=O)/C=C/c1ccccc1)NCCNC(=O)COC(=O)/C=C/c1ccccc1	none (no result: KCC2 mod)
COc1cccc(OCCNc2cc(N3CCOCC3)ccc2[N+](=O)[O-])c1	none
CCCC(=O)N1CCCC(c2nc(-c3cccc(OC)c3)no2)C1 (configuration not stated)	none
CCCCC(CCC(=O)O)(C(=O)OCC)c1csc(Nc2ccc(C)cc2)n1 (configuration not stated)	KCC2 mod -4.07 | KCC2 secondary inactive | KCC2 bumet counter inactive | KCC2 secondary2 0.0249 | HEK293 Tl flux 0.0056 | KCC2 ouabain 0.0125 | HEK counter2 inconclusive
COc1ccc(C)cc1NC(=O)CSc1nnc(-c2ccc(C)cc2)o1	none (no result: KCC2 mod)
CCC1CCCCN1C(=O)CSc1nnc(-c2c[nH]c3ccccc23)o1 (configuration not stated)	KCC2 mod -3.33 | KCC2 secondary inactive | KCC2 bumet counter inactive | KCC2 secondary2 inactive | HEK293 Tl flux inactive | KCC2 ouabain 0.0222 | HEK counter2 inconclusive
CC(C)c1onc(C(=O)N2CCN(Cc3ccccc3)CC2)c1[N+](=O)[O-]	KCC2 mod -4.88 | KCC2 secondary inactive | KCC2 bumet counter inactive | KCC2 secondary2 0.0276 | HEK293 Tl flux inactive | KCC2 ouabain 0.0155 | HEK counter2 inactive
Cc1cccc(N2CCN(C(=O)c3ccc4c(c3)OCCO4)CC2C)c1 (configuration not stated)	none
CC[C@]12c3[nH]c4ccc(OC)cc4c3CCN1C(=O)C(CC(=O)NCCCOC)C[C@@H]2C(=O)N1CCN(C(=O)c2ccco2)CC1 (some centres not stated)	none (no result: KCNQ1 block, hERG rescue, KCC2 mod, KCNQ1 act, KCNK9 block)
Cc1c(C(=O)N2CCN(CCc3ccccn3)CC2)oc2ccc(Cl)cc12	none (no result: KCC2 mod)
COc1cccc(-n2nc(C(=O)N3CC(C)CC(C)C3)c3ccccc3c2=O)c1 (configuration not stated)	KCC2 mod 4.4 | KCC2 secondary inactive | KCC2 bumet counter inactive | KCC2 secondary2 inactive | HEK293 Tl flux inactive | KCC2 ouabain inactive | HEK counter2 inactive
CCOc1ccc(CC(=N)C2=C(O)CC(C)(C)CC2=O)cc1OCC	KCC2 mod -4.29 | KCC2 secondary inactive | KCC2 bumet counter inactive | KCC2 secondary2 inactive | HEK293 Tl flux inactive | KCC2 ouabain inactive | HEK counter2 inconclusive
O=[N+]([O-])c1cc(Cl)c(O)c2ncccc12	KCC2 mod 4.53 | KCC2 secondary 0.0133 | KCC2 bumet counter 0.0161 | KCC2 secondary2 inactive | HEK293 Tl flux 0.0105 | KCC2 ouabain inconclusive | HEK counter2 inconclusive
O=C(NC(=S)NCC1CCCO1)c1ccc(Br)o1 (configuration not stated)	KCC2 mod 50.7 | KCC2 secondary inactive | KCC2 bumet counter 0.0493 | KCC2 secondary2 0.0447 | HEK293 Tl flux 0.0374 | KCC2 ouabain 0.0435 | HEK counter2 0.032
COc1ccc(NC(=O)N(O)C2(C#N)CCCCC2)cc1	none (no result: KCNQ1 block, hERG rescue, KCC2 mod, KCNQ1 act, KCNK9 block)
CC1CCCN(C(=O)CSc2nnc(-c3c[nH]c4ccccc34)o2)C1 (configuration not stated)	KCC2 mod -3.75 | KCC2 secondary inactive | KCC2 bumet counter inactive | KCC2 secondary2 inconclusive | HEK293 Tl flux inactive | KCC2 ouabain inconclusive | HEK counter2 inactive
O=C(CSc1ccccn1)Nc1cccc(NC(=O)CSc2ccccn2)n1	none (no result: KCC2 mod) | KCC2 secondary inconclusive | KCC2 bumet counter inconclusive | KCC2 secondary2 inactive | HEK293 Tl flux inactive | KCC2 ouabain inactive | HEK counter2 inactive
Cc1ccc2c(C)nc(Nc3nc(CSc4nnc(C)s4)cc(=O)[nH]3)nc2c1	none | KCC2 secondary inactive | KCC2 bumet counter inactive | KCC2 secondary2 inactive | HEK293 Tl flux inactive | KCC2 ouabain inactive | HEK counter2 inconclusive
COc1cccc(-c2nc(CS(=O)(=O)CC(=O)NCc3ccccc3)c(C)o2)c1	KCC2 mod -4.1 | KCC2 secondary inactive | KCC2 bumet counter inactive | KCC2 secondary2 inactive | HEK293 Tl flux inactive | KCC2 ouabain inconclusive | HEK counter2 inactive
CC(C)OC(=O)/C(=C\c1cccnc1)NC(=O)c1ccccc1	none
Cc1cc(O)c(C(C)C)cc1NC(=S)Nc1cc(C(C)C)c(O)cc1C	none (no result: KCNQ1 block, hERG rescue, KCC2 mod, KCNQ1 act, KCNK9 block)
O=C(NCCc1csc(-c2ccccc2)n1)c1cccs1	none (no result: KCC2 mod) | KCC2 secondary inactive | KCC2 bumet counter inactive | KCC2 secondary2 0.0227 | HEK293 Tl flux inactive | KCC2 ouabain 0.014 | HEK counter2 inactive
O=c1[nH]ncc(N/N=C/c2ccccc2)c1Cl	none (no result: KCC2 mod) | KCC2 secondary inactive | KCC2 bumet counter 0.0056 | KCC2 secondary2 inactive | HEK293 Tl flux inactive | KCC2 ouabain inactive | HEK counter2 inactive
CCOC(=O)C1(Cc2ccccc2)CCN(Cc2cccc(OC)c2O)CC1	none
CCc1ccccc1Nc1nc(N)nc(COC(=O)c2cccn2C)n1	KCC2 mod -5.6 | KCC2 secondary inactive | KCC2 bumet counter inactive | KCC2 secondary2 inactive | HEK293 Tl flux inactive | KCC2 ouabain inactive | HEK counter2 inactive
CC(/C=N/n1c(-c2cc(C)[nH]n2)n[nH]c1=S)=C\c1ccccc1	KCC2 mod -4.42 | KCC2 secondary inactive | KCC2 bumet counter inactive | KCC2 secondary2 inactive | HEK293 Tl flux inconclusive | KCC2 ouabain inactive | HEK counter2 inactive
CCc1ccc(NC(=O)CCC(=O)Nc2nnc(C(C)C)s2)cc1	none (no result: KCC2 mod)
CC1CCCC(NC(=O)CSc2nnc(-c3cccnc3)n2N)C1C (configuration not stated)	none (no result: KCNQ1 block, hERG rescue, KCC2 mod, KCNQ1 act, KCNK9 block)
Fc1ccccc1CSc1nncn1NC/C=C/c1ccccc1	KCC2 mod -4.77 | KCC2 secondary inactive | KCC2 bumet counter 0.0086 | KCC2 secondary2 inconclusive | HEK293 Tl flux inactive | KCC2 ouabain inactive | HEK counter2 inactive
COc1cc(OC)cc(C(=O)NC(=S)NNC(=O)[C@H]2C[C@@H]2c2ccccc2)c1	KCC2 mod 59, KCNQ1 act 15 | KCC2 secondary 0.023 | KCC2 bumet counter 0.078 | KCC2 secondary2 0.043 | HEK293 Tl flux 0.033 | KCC2 ouabain 0.059 | HEK counter2 0.016
CCOC(=O)c1cc(C)n(Cc2cccc(OC)c2OC)c1C	none (no result: KCC2 mod) | KCC2 secondary inactive | KCC2 bumet counter inactive | KCC2 secondary2 inactive | HEK293 Tl flux inactive | KCC2 ouabain inactive | HEK counter2 inactive
Cc1onc(-c2ccccc2)c1C(=O)Nc1nc(-c2cc(F)ccc2F)cs1	none
